Bioassay records from PubChem BioAssay.
This is a sample that favours compounds with a hit; in the whole collection about 4.1% have one here.
Apaf-1 inh: inhibitors of human Apaf-1 apoptosome. inhibition, % at 20 µM. 0.71% of 330,000 active. O14727. AID 489030. reconstituted apoptosome caspase-3 activity, DEVD-Rh110 fluorescence; active = inhibition of at least 40% at 20 µM;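 note: plate controls were DMSO wells for no effect and DEVD-CHO caspase inhibitor wells for full effect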
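Material: reconstituted apoptosome with Apaf-1, cytochrome c, caspase-9, procaspase-3, dATP. Technique: Rh110 fluorescence intensity. Buffer or medium: pH 7.5 Hepes buffer with CHAPS, BSA, DTT. Times: 30 min plus 50 min, RT.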
XBP1 UPR activ: activators of adaptive arm of unfolded protein response (XBP1); 0.33% of 330,000 active; AID 463104; CHO-XBP1 luciferase reporter, IRE1-XBP1 UPR activation, luminescence; percent of tunicamycin response, DMSO as zero; activation, % at 20 µM;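 active = versus positive control, 20 µM dose yields 30% or more activation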;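 note: 100% = tunicamycin at 10 µg/mL and 0% = DMSO only wells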
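Assay system: CHO-XBP1 luciferase reporter cells; Schedule: 6 h treatment, 37 °C; Detection: glow luminescence from Steady-Glo reagent; Benchmarks: high control tunicamycin 10 µg/mL final, low control DMSO vehicle only.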
UPR CHOP act: activators of apoptotic arm of unfolded protein response (CHOP) | CHO-CHOP luciferase reporter, UPR activation, luminescence; percent of tunicamycin response over DMSO baseline | activation, % at 10 µM | 0.34% of 330,000 active | AID 449763;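 active = at 10 µM dose, activation of 40% or more, normalized to positive control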;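 note: 100% = tunicamycin at 10 µg/mL and 0% = DMSO alone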
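assay system = CHO CHOP reporter cells | amount = 500 CHO-CHOP cells per well | buffer or medium = F12 with 10% FBS | incubation = 16-18 h cell attachment, then 6 h compound exposure, 37 °C | detection = luminescence read with Steady-Glo | read-out = percent activation relative to tunicamycin control | controls = tunicamycin high control, DMSO low control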
Mdm2-MdmX inh: disrupts the human Mdm2-MdmX interaction; SaOS-2 split-luciferase Mdm2/MdmX complementation, luminescence; inhibition, % at 8 µM; 3% of 330,000 active; AID 485346;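 active = inhibition of at least 50% at 8 µM in the primary screen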
UBC13 polyUb: human UBC13 polyubiquitination inhibition | UBC13 polyubiquitin chain formation, TR-FRET | AID 485273 | 0.47% of 330,000 active | inhibition, % at 20 µM; in the data active = inhibition above about 45%, passing the limit was not always enough
Target sequence (P61088 whole entry, looked up): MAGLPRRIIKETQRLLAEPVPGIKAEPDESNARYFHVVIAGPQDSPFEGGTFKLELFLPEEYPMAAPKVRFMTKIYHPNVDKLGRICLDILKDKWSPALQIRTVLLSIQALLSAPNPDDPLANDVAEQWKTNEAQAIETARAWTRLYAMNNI
Mdm2 MdmX conf: confirmation of human Mdm2/MdmX interaction inhibitors | AID 489028 | Mdm2-MdmX binding, luminescent assay | inhibition, % at 8 µM | shares compounds with Mdm2-MdmX inh | 55% of 10,000 active; in the data active = inhibition above about 40%
Full FLuc ctr: full-length luciferase inhibition in Mdm2/MdmX counter-screen; inhibition, % at 8 µM; shares compounds with Mdm2-MdmX inh; 77% of 6,200 active; SaOS-2 full-length luciferase counterscreen, luminescence; AID 504607;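 active = mean inhibition at 8 µM reaching about 37%, which flags the compound as non-specific, limit read from the data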;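 note: p53-null SaOS-2 cells with luciferase driven by a doxycycline-inducible promoter; compound on cells about two nights before reading with doxycycline added after day one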
* marks the source's active call; other numbers are inactive results.

`O=C(C1CC1)N1CCc2cc(S(=O)(=O)N3CCN(c4ccccc4)CC3)ccc21` gave Apaf-1 inh 1, XBP1 UPR activ -5, UPR CHOP act 1, Mdm2-MdmX inh 29 and UBC13 polyUb -2.
COc1ccc(C(=O)c2ccc(Cl)c([N+](=O)[O-])c2)cc1 was read as Apaf-1 inh 7, XBP1 UPR activ 8, UPR CHOP act 4, Mdm2-MdmX inh 70*, UBC13 polyUb -1, Mdm2 MdmX conf 70* and Full FLuc ctr 111*.
`CSc1nc(N)nc(SCCS(=O)(=O)c2ccc(Cl)cc2)c1C#N` gave Apaf-1 inh 5, XBP1 UPR activ -1, UPR CHOP act 0, Mdm2-MdmX inh 57*, UBC13 polyUb 11 and Mdm2 MdmX conf 23.
`O=C(NCc1ccc(Cl)cc1Cl)C1CC(=O)N(Cc2ccccc2)C1` (stereo unspecified) gave Apaf-1 inh 4, XBP1 UPR activ 1, UPR CHOP act 0, Mdm2-MdmX inh 0 and UBC13 polyUb 5.
For O=C(NCCOc1ccccc1)c1cncc(Br)c1 the results were Apaf-1 inh 3, XBP1 UPR activ 4, UPR CHOP act 4, Mdm2-MdmX inh -19 and UBC13 polyUb 5.
CCOC(=O)/C(C#N)=C/c1cc(C)n(-c2ccc(C)cc2)c1C was read as Apaf-1 inh 13, XBP1 UPR activ -4, UPR CHOP act 6, Mdm2-MdmX inh -58 and UBC13 polyUb 16.
`N/C(=N\OC(=O)c1ccc(Cl)cc1Cl)c1ccccc1` gave Apaf-1 inh 1, XBP1 UPR activ -3, UPR CHOP act -5, Mdm2-MdmX inh -35 and UBC13 polyUb 0.
Screening O=C(CCNS(=O)(=O)c1ccc(F)c(Cl)c1)NCc1ccccc1F returned Apaf-1 inh 7, XBP1 UPR activ 1, UPR CHOP act 0, Mdm2-MdmX inh -2 and UBC13 polyUb -16.
Screening COc1ccc(C)cc1S(=O)(=O)NCCN1CCOCC1 returned Apaf-1 inh 1, XBP1 UPR activ -3, UPR CHOP act 0, Mdm2-MdmX inh 8 and UBC13 polyUb 2.
COc1ccccc1CNCC(O)(c1ccc(Cl)cc1)c1ccc(Cl)cc1 was read as Apaf-1 inh 25, XBP1 UPR activ 2, UPR CHOP act -1, Mdm2-MdmX inh 54*, UBC13 polyUb 17 and Mdm2 MdmX conf 16.
For FC(F)(F)c1cccc(NC(=S)NNC(=S)Nc2ccc(Cl)cc2)c1 the results were Apaf-1 inh 14, XBP1 UPR activ 5, UPR CHOP act 1, Mdm2-MdmX inh 80*, UBC13 polyUb -4 and Mdm2 MdmX conf 26.
`C[C@H](NC(=O)c1[nH]cnc1C(=O)Nc1ccc(Cl)cc1)c1ccccc1` gave Apaf-1 inh 12, XBP1 UPR activ 0, UPR CHOP act 3, Mdm2-MdmX inh 61*, UBC13 polyUb 20, Mdm2 MdmX conf 29 and Full FLuc ctr 68*.
Screening N#Cc1c([N+](=O)[O-])cc([N+](=O)[O-])cc1S(=O)(=O)Cc1ccccc1 returned Apaf-1 inh 20, XBP1 UPR activ -9, UPR CHOP act -10, Mdm2-MdmX inh 98*, UBC13 polyUb 16, Mdm2 MdmX conf 96* and Full FLuc ctr 0.
CC[n+]1c(C)sc2cc(C)ccc21 was read as Apaf-1 inh 2, XBP1 UPR activ 1, UPR CHOP act -1, Mdm2-MdmX inh -25 and UBC13 polyUb -2.
